Converted amounts (≈) assume the structure as drawn.
Key:
[1] = test system: Staphylococcus aureus; test: Antibacterial activity against Telithromycin resistant Staphylococcus aureus RN4220 carrying rplD and rplV genes; format: functional
Method in brief: (§1)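 MICs determined in Luria-Bertani medium at 37°C. Resistant mutants of S. aureus RN4220 came from spreading 0.3 ml of an overnight brain heart infusion broth culture onto Luria-Bertani plates containing 1 μg/ml telithromycin. These plates were incubated at 37°C for 1 week.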

[2] = test system: Staphylococcus aureus; test: Antibacterial activity against Telithromycin resistant Staphylococcus aureus isolate KT04 carrying duplication in the carboxy-terminal region of L22 ribosomal protein; format: functional; method in brief: as §1
[3] = test system: Staphylococcus aureus; test: Antibacterial activity against Telithromycin resistant Staphylococcus aureus isolate KT05 carrying rplD and rplV mutant genes; format: functional; method in brief: as §1
[4] = test system: Staphylococcus aureus; test: Antibacterial activity against Telithromycin resistant Staphylococcus aureus isolate KT06 carrying duplication in the carboxy-terminal region of L22 ribosomal protein; format: functional; method in brief: as §1
[5] = test system: Staphylococcus aureus; test: Antibacterial activity against Telithromycin resistant Staphylococcus aureus isolate KT09 carrying rplD and rplV mutant genes; format: functional; method in brief: as §1
[6] = test system: Staphylococcus aureus; test: Antibacterial activity against Telithromycin resistant Staphylococcus aureus isolate KT10 carrying rplD and rplV mutant genes; format: functional; method in brief: as §1
[7] = test system: Staphylococcus aureus; test: Antibacterial activity against Telithromycin resistant Staphylococcus aureus isolate KT11 carrying rplD and rplV mutant genes; format: functional; method in brief: as §1
[8] = test system: Staphylococcus aureus; test: Antibacterial activity against Telithromycin resistant Staphylococcus aureus isolate KT01 carrying rplB-derived insertion of L22 ribosomal protein
[9] = test system: Staphylococcus aureus; test: Antibacterial activity against Telithromycin resistant Staphylococcus aureus isolate KT02 carrying rplB-derived insertion of L22 ribosomal protein

Row | Structure (SMILES) | MIC [1] [µg/mL] | MIC [2] [µg/mL] | MIC [3] [µg/mL] | MIC [4] [µg/mL] | MIC [5] [µg/mL] | MIC [6] [µg/mL] | MIC [7] [µg/mL] | MIC [8] [µg/mL] | MIC [9] [µg/mL]
1 | CC[C@H]1OC(=O)[C@H](C)[C@@H](O[C@H]2C[C@@](C)(OC)[C@@H](O)[C@H](C)O2)[C@H](C)[C@@H](O[C@@H]2O[C@H](C)C[C@H](N(C)C)[C@H]2O)[C@](C)(O)C[C@@H](C)C(=O)[C@H](C)[C@@H](O)[C@]1(C)O [ERYTHROMYCIN] | 0.12 (≈ 0.164 µM) | 32 (≈ 43.6 µM) | 32 (≈ 43.6 µM) | 16 (≈ 21.8 µM) | 8 (≈ 10.9 µM) | 4 (≈ 5.45 µM) | 16 (≈ 21.8 µM) | 32 (≈ 43.6 µM) | 32 (≈ 43.6 µM)
2 | CC[C@H]1OC(=O)[C@H](C)C(=O)[C@H](C)[C@@H](O[C@@H]2O[C@H](C)C[C@H](N(C)C)[C@H]2O)[C@](C)(OC)C[C@@H](C)C(=O)[C@H](C)[C@H]2N(CCCCn3cnc(-c4cccnc4)c3)C(=O)O[C@]12C [TELITHROMYCIN] | 0.03 (≈ 0.0369 µM) | 16 (≈ 19.7 µM) | 16 (≈ 19.7 µM) | 4 (≈ 4.93 µM) | 2 (≈ 2.46 µM) | 4 (≈ 4.93 µM) | 8 (≈ 9.85 µM) | 16 (≈ 19.7 µM) | 8 (≈ 9.85 µM)

— ChEMBL document CHEMBL1255279, “Selection for high-level telithromycin resistance in Staphylococcus aureus yields mutants resulting from an rplB-to-rplV gene conversion-like event” (2008)
